Source: ChEMBL document CHEMBL1142940, “Use of simple docking methods to screen a virtual library for heteroactivators of cytochrome P450 2C9” (J Med Chem, 2007)
Values joined by “and” are separate entries in the source; they are usually repeats but may differ in a detail not shown here. Equal values may be shown once.

Target: T1, CYP2C9 (Homo sapiens, UniProt P11712)
Assay: (§1) Activation of human CYP2C9 assessed as (S)-Flurbiprofen hydroxylation
Assay type: ADME
Parameters: concentration or dose not given beside the values
Details: probe (S)-flurbiprofen
Method in brief: (§2)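 Reconstituted CYP2C9 (5 pmol) in 0.2 mL incubations with 20 μM (S)-flurbiprofen held constant, 50 mM potassium phosphate pH 7.4, 37 °C for 20 min. Test compounds diluted in DMSO (1% final in all reactions, controls included), screened on a log scale from 0.001–1000 μM depending on solubility. 4′-OH flurbiprofen formation measured after quench. Triplicate reactions.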

T1 sequence (P11712 whole entry): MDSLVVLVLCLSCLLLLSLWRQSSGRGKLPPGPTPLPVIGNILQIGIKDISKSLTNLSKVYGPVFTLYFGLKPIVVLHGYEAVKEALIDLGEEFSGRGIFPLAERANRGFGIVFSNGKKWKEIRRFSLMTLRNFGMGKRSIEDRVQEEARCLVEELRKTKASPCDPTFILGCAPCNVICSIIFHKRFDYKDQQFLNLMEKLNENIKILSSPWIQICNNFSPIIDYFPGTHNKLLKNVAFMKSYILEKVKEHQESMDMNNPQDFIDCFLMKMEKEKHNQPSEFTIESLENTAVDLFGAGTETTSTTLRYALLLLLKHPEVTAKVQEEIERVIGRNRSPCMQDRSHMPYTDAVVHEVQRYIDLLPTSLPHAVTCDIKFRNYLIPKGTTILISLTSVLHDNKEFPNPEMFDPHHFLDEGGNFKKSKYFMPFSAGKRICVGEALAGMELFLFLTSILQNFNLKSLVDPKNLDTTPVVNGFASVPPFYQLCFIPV

activity [%] | Compound
8 | CC(=O)Oc1ccc(S(=O)(=O)c2ccc(OC(C)=O)cc2)cc1
50.6 | Cc1ccc(S(=O)(=O)c2ccc(C)cc2)cc1
7.7 | Cn1c(=O)[nH]c(=O)c2ncn(CC(=O)c3ccc(F)cc3)c21
3 | Cn1c(=O)c2c(ncn2CN2CCCC2)n(C)c1=O

The next lines start with the compound.

Compound | activity [%]
NCC(=O)Nc1ccc2ccccc2c1 | 4.4
Cc1cccc(C(=O)[C@@H](O)c2cccc(C)n2)n1 | 46
[O-][S+](c1ccccc1)c1ccccc1 | 3.5
Cc1ccc([C@@H]2NC(=O)c3ccccc3N2)cc1 | 6.6
O=S(=O)(c1ccc(O)cc1)c1ccc(O)cc1 | 95
O=S(=O)(c1ccccc1)c1ccccc1 [(PHENYLSULFONYL)BENZENE] | 40

Target: T2, Cytochrome P450 2C9 (Homo sapiens, UniProt P11712)
T2 sequence (P11712 whole entry): as above
Assay: as §1
Assay type: ADME
Parameters: concentration or dose not given beside the values
Details: not given
Method in brief: as §2

activity | Compound
95% and 64.1% | Nc1ccc(S(=O)(=O)c2ccc(N)cc2)cc1 [DAPSONE]

Target: T1, CYP2C9
Assay: Inhibition of human CYP2C9 assessed as (S)-Flurbiprofen hydroxylation at 100 uM
Assay type: ADME
Details: probe (S)-flurbiprofen
Method in brief: as §2

inhibition at 100 µM [%] | Compound
50 | O=C(c1ccc(F)cc1)c1cnc2sccn12
50 | CN1C(=O)N(c2ccc(Cl)c(Cl)c2)C(=N)C1=S

Target: T1, CYP2C9
Assay: Inhibition of human CYP2C9 assessed as (S)-Flurbiprofen hydroxylation at 1 uM
Assay type: ADME
Details: probe (S)-flurbiprofen
Method in brief: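 Reconstituted CYP2C9 (5 pmol) in 0.2 mL incubations with 20 μM (S)-flurbiprofen held constant, in 50 mM potassium phosphate pH 7.4. Run at 37 °C for 20 min, then quenched, and 4′-OH flurbiprofen formation measured. Test compounds were dosed from DMSO on a log scale, with 1% DMSO final in all reactions, in triplicate. Activity is reported as % change versus control.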

Compound | inhibition at 1 µM [%]
Nc1cc(N)c(N)cc1N | 50

Target: T2, Cytochrome P450 2C9
Assay: Activation of human CYP2C9 assessed as (S)-Flurbiprofen hydroxylation
Parameters: concentration or dose not given beside the values
Details: not given

activity [%] | Compound
-5 | O=C(O)c1ccc(S(=O)(=O)c2ccc(C(=O)O)cc2)cc1
-17.1 | Nc1ccc(S(=O)(=O)Nc2ncccn2)cc1 [SULFADIAZINE]
-18.8 | Cc1cc(C)nc(NS(=O)(=O)c2ccc(N)cc2)n1 [SULFAMETHAZINE]

The remaining lines, values behind:

Compound | activity [%]
Nc1ccc(S(=O)(=O)c2ccc([N+](=O)[O-])cc2)cc1 | -10.6
COc1ccc(S(=O)(=O)c2ccc(OC)cc2)cc1 | -25
c1ccc2c(c1)sc1ccccc12 [DIBENZOTHIOPHENE] | -10.6
